The source made the active and inactive calls. The rule behind the calls is not given here.
Tests used:
MCF7 [1] = experiment: Reversal of hyperpolarized mitochondrial membrane potential in human MCF7 cells after 12 hrs by JC1 staining-based flow cytometric analysis; type: functional, cell-based
[2] = target: T1, [Pyruvate dehydrogenase (acetyl-transferring)] kinase isozyme 1, mitochondrial (Homo sapiens, UniProt Q15118); experiment: Inhibition of PDK1 in human MCF7 cells assessed as decrease in extracellular acidification rate after 12 hrs; type: cell-based
T1 sequence (Q15118 whole entry): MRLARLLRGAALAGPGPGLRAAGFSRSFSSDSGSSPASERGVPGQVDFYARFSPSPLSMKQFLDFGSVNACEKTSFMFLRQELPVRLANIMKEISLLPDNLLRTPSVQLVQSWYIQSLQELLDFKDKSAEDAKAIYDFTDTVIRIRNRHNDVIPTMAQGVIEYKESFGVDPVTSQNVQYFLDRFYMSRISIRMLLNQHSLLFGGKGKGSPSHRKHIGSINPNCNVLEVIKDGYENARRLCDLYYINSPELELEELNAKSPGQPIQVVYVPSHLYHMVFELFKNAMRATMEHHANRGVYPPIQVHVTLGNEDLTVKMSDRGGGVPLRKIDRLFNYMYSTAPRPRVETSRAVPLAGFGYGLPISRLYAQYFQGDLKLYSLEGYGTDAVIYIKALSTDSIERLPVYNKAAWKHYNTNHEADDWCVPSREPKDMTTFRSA
Method in brief: (§1)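 MCF-7 cells at 2.7×10⁴ cells/well in XF24 plates, attached, then grown 24 h at 37 °C in 5% CO2. Treated 12 h at 5, 10 or 20 µM, rinsed into glycolysis stress-test medium and held 1 h at 37 °C without CO2. OCR, ECAR and PPR then measured on a Seahorse XFe24 analyser. Significance P < 0.05 versus untreated control.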

MCF7 [3] = experiment: Induction of apoptosis in human MCF7 assessed as necrotic cells at 20 uM after 5 hrs by FITC-annexin V/propidium iodide staining-based flow cytometric analysis (reference value: 1.86%); type: functional
[4] = target: T1, [Pyruvate dehydrogenase (acetyl-transferring)] kinase isozyme 1, mitochondrial; experiment: Inhibition of recombinant N-terminal 6xHis-SUMO-tagged human PDK1 (29 to 436 residues) expressed in Escherichia coli BL-21 assessed as phosphorylation of RYHGHSMSDP at 50 uM after 30 mins by Kinase-Glo luminescent assay
A549 [5] = experiment: Cytotoxicity against human A549 cells assessed as growth inhibition at 20 uM after 72 hrs by IncuCyte Zoom live cells imaging method; type: functional, cell-based
MCF7 [6] = experiment: Cytotoxicity against human MCF7 cells assessed as growth inhibition after 72 hrs by MTT assay; type: functional, cell-based; conditions: MCF7, 72 h
MCF7 [7] = experiment: Induction of apoptosis in human MCF7 assessed as late apoptotic cells at 20 uM after 15 hrs by FITC-annexin V/propidium iodide staining-based flow cytometric analysis (reference value: 1.95%); type: functional
MCF7 [8] = experiment: Induction of apoptosis in human MCF7 assessed as late apoptotic cells at 20 uM after 5 hrs by FITC-annexin V/propidium iodide staining-based flow cytometric analysis (reference value: 1.95%); type: functional
A549 [9] = experiment: Cytotoxicity against human A549 cells assessed as growth inhibition after 72 hrs by MTT assay; type: functional, cell-based; conditions: A549, 72 h
[10] = Cytotoxicity against human MCF10A cells assessed as growth inhibition at 20 uM after 72 hrs by MTT assay relative to control; type: cell-based, MCF-10A; conditions: read-out: GI
[11] = target: T1, [Pyruvate dehydrogenase (acetyl-transferring)] kinase isozyme 1, mitochondrial; experiment: Inhibition of recombinant N-terminal 6xHis-SUMO-tagged human PDK1 (29 to 436 residues) expressed in Escherichia coli BL-21 assessed as activation of PDC at 50 uM
MCF7 [12] = experiment: Induction of apoptosis in human MCF7 assessed as necrotic cells at 20 uM after 10 hrs by FITC-annexin V/propidium iodide staining-based flow cytometric analysis (reference value: 1.86%); type: functional
MCF7 [13] = experiment: Reversal of hyperpolarized mitochondrial membrane potential in human MCF7 cells assessed as cells with vital and intact mitochondrial membranes at 20 uM after 12 hrs by JC1 staining-based flow cytometric analysis; type: functional
Method in brief: (§2)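 MCF-7 cells treated 12 h (5, 10 or 20 µM), then stained with JC-1. Depolarization read as the ratio of green J-monomer to red J-aggregate fluorescence.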

Sus scrofa [14] = species: Sus scrofa; experiment: Activation of pig heart PDC assessed as production of NADH at 50 uM in absence of ATP
Method in brief: (§3)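 Pig heart PDC (80 µg/ml, carrying intrinsic PDK activity) preincubated 40 min at 37 °C in Mops pH 7.20 buffer with NaF, acetyl-CoA, NADH and DTT. Kinase step 3 min at 37 °C with 55 µM ADP and 100 µM ATP, or no ATP. Stopped with ADP/pyruvate. Residual PDC activity then read as NADH formation at 340 nm, 37 °C, in Tris pH 7.8 with TPP, NAD+, pyruvate and CoA.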

MCF7 [15] = experiment: Induction of apoptosis in human MCF7 assessed as viable cells at 20 uM after 10 hrs by FITC-annexin V/propidium iodide staining-based flow cytometric analysis (reference value: 93.8%); type: functional; conditions: MCF7, 10 h, read-out: Activity
MCF7 [16] = experiment: Induction of apoptosis in human MCF7 assessed as viable cells at 20 uM by FITC-annexin V/propidium iodide staining-based flow cytometric analysis; type: functional, cell-based; conditions: TDE = time-dependent effect
[17] = target: T1, [Pyruvate dehydrogenase (acetyl-transferring)] kinase isozyme 1, mitochondrial; experiment: Inhibition of recombinant N-terminal 6xHis-SUMO-tagged human PDK1 (29 to 436 residues) expressed in Escherichia coli BL-21 assessed as suppression of PDC phosphorylation at S293 at 50 uM after 30 mins by Western blot method
MCF7 [18] = experiment: Induction of apoptosis in human MCF7 assessed as early apoptotic cells at 20 uM after 5 hrs by FITC-annexin V/propidium iodide staining-based flow cytometric analysis (reference value: 2.38%); type: functional
MCF7 [19] = experiment: Cytotoxicity against human MCF7 cells assessed as growth inhibition at 20 uM after 72 hrs by IncuCyte Zoom live cells imaging method; type: functional, cell-based
MCF7 [20] = experiment: Reversal of hyperpolarized mitochondrial membrane potential in human MCF7 cells assessed as cells with vital and intact mitochondrial membranes at 5 uM after 12 hrs by JC1 staining-based flow cytometric analysis; type: functional; method in brief: as §2
[21] = target: T1, [Pyruvate dehydrogenase (acetyl-transferring)] kinase isozyme 1, mitochondrial; experiment: Inhibition of PDK1 in human MCF7 cells assessed as decrease in lactate production at 5 to 20 uM after 12 hrs; type: cell-based
MCF7 [22] = experiment: Induction of apoptosis in human MCF7 assessed as viable cells at 20 uM after 15 hrs by FITC-annexin V/propidium iodide staining-based flow cytometric analysis (reference value: 93.8%); type: functional; conditions: MCF7, 15 h, read-out: Activity
MCF7 [23] = experiment: Reversal of hyperpolarized mitochondrial membrane potential in human MCF7 cells assessed as cells with vital and intact mitochondrial membranes at 10 uM after 12 hrs by JC1 staining-based flow cytometric analysis; type: functional; method in brief: as §2
[24] = target: T1, [Pyruvate dehydrogenase (acetyl-transferring)] kinase isozyme 1, mitochondrial; experiment: Binding affinity to recombinant N-terminal 6xHis-SUMO-tagged human PDK1 (29 to 436 residues) expressed in Escherichia coli BL-21 by isothermal titration calorimetric method
Method in brief: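 Ligand titrated into PDK1 (10 or 20 µM) by ITC at 25 °C, 2.5 µL injections into a 300 µL cell. Protein is His-SUMO-tagged, co-expressed with GroEL/GroES in E. coli BL-21, purified by Ni-IMAC and gel filtration.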

[25] = Cytotoxicity against human MCF10A cells assessed as growth inhibition at 10 uM after 72 hrs by MTT assay relative to control; type: cell-based, MCF-10A; conditions: read-out: GI
MCF7 [26] = experiment: Induction of apoptosis in human MCF7 assessed as early apoptotic cells at 20 uM after 15 hrs by FITC-annexin V/propidium iodide staining-based flow cytometric analysis (reference value: 2.38%); type: functional
MCF7 [27] = experiment: Induction of apoptosis in human MCF7 assessed as late apoptotic cells at 20 uM after 10 hrs by FITC-annexin V/propidium iodide staining-based flow cytometric analysis (reference value: 1.95%); type: functional
MCF7 [28] = experiment: Reversal of hyperpolarized mitochondrial membrane potential in human MCF7 cells assessed as J-monomer/J-aggregate ratio at 20 uM after 12 hrs by JC1 staining-based flow cytometric analysis; type: functional; method in brief: as §2
MCF7 [29] = experiment: Induction of apoptosis in human MCF7 assessed as viable cells at 20 uM after 5 hrs by FITC-annexin V/propidium iodide staining-based flow cytometric analysis (reference value: 93.8%); type: functional; conditions: MCF7, 5 h, read-out: Activity
[30] = target: T1, [Pyruvate dehydrogenase (acetyl-transferring)] kinase isozyme 1, mitochondrial; experiment: Inhibition of PDK1 in human MCF7 cells assessed as decrease in proton production rate after 12 hrs; type: cell-based; method in brief: as §1
[31] = target: T1, [Pyruvate dehydrogenase (acetyl-transferring)] kinase isozyme 1, mitochondrial; experiment: Inhibition of PDK1 in human MCF7 cells assessed as increase in ratio of oxygen consumption rate to extracellular acidification rate at 20 uM after 12 hrs; type: cell-based; method in brief: as §1
[32] = target: T1, [Pyruvate dehydrogenase (acetyl-transferring)] kinase isozyme 1, mitochondrial; experiment: Inhibition of PDK1 in human MCF7 cells assessed as increase in oxygen consumption rate at 40 uM after 12 hrs; type: cell-based
MCF7 [33] = experiment: Cytotoxicity against human MCF7 cells assessed as growth inhibition at 40 uM after 72 hrs by MTT assay relative to control; type: functional, cell-based
Sus scrofa [34] = species: Sus scrofa; experiment: Activation of pig heart PDC assessed as production of NADH at 50 uM in presence of ATP; method in brief: as §3
MCF7 [35] = experiment: Induction of apoptosis in human MCF7 assessed as necrotic cells at 20 uM after 15 hrs by FITC-annexin V/propidium iodide staining-based flow cytometric analysis (reference value: 1.86%); type: functional
MCF7 [36] = experiment: Induction of mitochondrial membrane potential depolarization in human MCF7 cells at 40 uM after 12 hrs by TMRM staining-based assay; type: functional, cell-based
MCF7 [37] = experiment: Induction of apoptosis in human MCF7 assessed as early apoptotic cells at 20 uM after 10 hrs by FITC-annexin V/propidium iodide staining-based flow cytometric analysis (reference value: 2.38%); type: functional
[38] = target: T1, [Pyruvate dehydrogenase (acetyl-transferring)] kinase isozyme 1, mitochondrial; experiment: Inhibition of PDK1 in human MCF7 cells assessed as increase in oxygen consumption rate at 5 to 20 uM after 12 hrs; type: cell-based; method in brief: as §1
A549 [39] = experiment: Cytotoxicity against human A549 cells assessed as growth inhibition at 40 uM after 72 hrs by MTT assay relative to control; type: functional, cell-based

O=C(Nc1ccc(Cl)c(C(F)(F)F)c1)C(Cl)Cl
Activity (MCF7 [1]): Dose-dependent effect | inhibition [2]: Dose-dependent effect | Activity (MCF7 [3]): 5.41% | inhibition [4]: Active | growth inhibition (GI) (A549 [5]): Active | IC50 (MCF7 [6]): 3.12 µM | Activity (MCF7 [7]): 14.2% | Activity (MCF7 [8]): 10.2% | IC50 (A549 [9]): 7.46 µM | inhibition at 72 h, 20 µM [10]: 10.3% | inhibition [11]: Active | Activity (MCF7 [12]): 3.47% | Activity (MCF7 [13]): 46.8% | Activity (Sus scrofa [14]): Active | viability at 20 µM (MCF7 [15]): 81.9% | Activity (MCF7 [16]): tde | inhibition [17]: Active | Activity (MCF7 [18]): 1.98% | growth inhibition (GI) (MCF7 [19]): Active | Activity (MCF7 [20]): 79.7% | inhibition [21]: Active | viability at 20 µM (MCF7 [22]): 78.2% | Activity (MCF7 [23]): 65% | Kd [24]: 40.8 µM | inhibition at 72 h, 10 µM [25]: 3.51% | Activity (MCF7 [26]): 2.65% | Activity (MCF7 [27]): 11.8% | Ratio (MCF7 [28]): 1.69 | viability at 20 µM (MCF7 [29]): 82.4% | inhibition [30]: Dose-dependent effect | inhibition [31]: Active | inhibition [32]: inactive | growth inhibition (GI) (MCF7 [33]): Active | Activity (Sus scrofa [34]): inactive | Activity (MCF7 [35]): 4.96% | Activity (MCF7 [36]): Active | Activity (MCF7 [37]): 2.88% | inhibition [38]: Dose-dependent effect | growth inhibition (GI) (A549 [39]): Active

— ChEMBL document CHEMBL3813671, “Unexpected Discovery of Dichloroacetate Derived Adenosine Triphosphate Competitors Targeting Pyruvate Dehydrogenase Kinase To Inhibit Cancer Proliferation” (J Med Chem, 2016)
